Data reported in ChEMBL document CHEMBL3994613, “Diaryltriazenes as antibacterial agents against methicillin resistant Staphylococcus aureus (MRSA) and Mycobacterium smegmatis” (Eur J Med Chem, 2017).
In brackets after ≈: the same amount, converted by molar mass.

Key:
Staphylococcus aureus [1] = test: Bactericidal activity against methicillin-resistant Staphylococcus aureus USA300 after 18 to 20 hrs by microdilution method; assay type: functional
How it was run: (§1)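 EUCAST broth microdilution in LB broth. Inoculum prepared by direct colony suspension from 20–24 h LB agar (E. coli DH10β) or 5% sheep blood BHI agar (MRSA USA300) growth. Final inoculum 2×10^4 CFU/mL, 18–20 h aerobic at 37 °C, growth read on a plate reader, at least duplicate.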

[2] = test system: Mycolicibacterium smegmatis; test: Antimycobacterial activity against Mycobacterium smegmatis MC2 155 after 94 to 98 hrs by microdilution method; assay type: functional; conditions: str. MC2 155
How it was run: (§2)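 Microdilution in TSB broth. Inoculum from colonies grown 96 h on TSA, final 1×10^5 CFU/mL, aerobic 94–98 h at 37 °C, growth read on a plate reader, at least duplicate.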

Saccharomyces cerevisiae = test: Antibacterial activity against Saccharomyces cerevisiae after 18 to 20 hrs by microdilution method
How it was run: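 Microdilution in YEP broth against wild-type yeast grown on YEP agar. Final inoculum 1×10^5 CFU/mL. Read after 18–20 h aerobic incubation at 30 °C on plate reader, at least one duplicate.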

[3] = test system: Mycolicibacterium smegmatis; test: Bactericidal activity against Mycobacterium smegmatis MC2 155 after 96 hrs by microdilution method; assay type: functional; conditions: str. MC2 155, 96 h; how it was run: as §2
Escherichia coli [4] = test: Bactericidal activity against Escherichia coli DH10beta harboring pHuLUC3 after 18 to 20 hrs by microdilution method; assay type: functional; how it was run: as §1
Escherichia coli [5] = test: Antibacterial activity against Escherichia coli DH10beta harboring pHuLUC3 after 18 to 20 hrs by microdilution method; assay type: functional; how it was run: as §1
Staphylococcus aureus [6] = test: Antibacterial activity against methicillin-resistant Staphylococcus aureus USA300 after 18 to 20 hrs by microdilution method; assay type: functional; how it was run: as §1
Staphylococcus aureus [7] = test: Antibacterial activity against methicillin-resistant Staphylococcus aureus USA300 by broth microdilution method

Structure (SMILES) | MBC (Staphylococcus aureus [1]) [µg/mL] | MIC [2] [µg/mL] | MIC (Saccharomyces cerevisiae) [µg/mL] | MBC [3] [µg/mL] | MBC (Escherichia coli [4]) [µg/mL] | MIC (Escherichia coli [5]) [µg/mL] | MIC (Staphylococcus aureus [6]) [µg/mL] | MIC (Staphylococcus aureus [7]) [µg/mL]
COC(=O)N(/N=N/c1ccc([N+](=O)[O-])cc1Cl)c1ccc([N+](=O)[O-])cc1Cl | 32 (≈ 77.3 µM) | 128 (≈ 309 µM) | > 128 | > 128 | 128 (≈ 309 µM) | 64 (≈ 155 µM) | 32 (≈ 77.3 µM) | 
O=C(c1ccccc1C(F)(F)F)N(/N=N/c1ccc([N+](=O)[O-])cc1C(F)(F)F)c1ccc([N+](=O)[O-])cc1C(F)(F)F |  | > 128 | > 128 |  | 128 (≈ 215 µM) | 128 (≈ 215 µM) | > 128 | 
Clc1ccc(Cl)c(/N=N/Nc2cc(Cl)ccc2Cl)c1 |  | > 128 | > 128 |  |  | > 128 | > 128 | 
CC(=O)N(/N=N/c1ccc([N+](=O)[O-])cc1)c1ccc([N+](=O)[O-])cc1 |  | > 128 | > 128 |  | 128 (≈ 389 µM) | 64 (≈ 194 µM) | > 128 | 
CC(=O)N(/N=N/c1ccc([N+](=O)[O-])cc1Cl)c1ccc([N+](=O)[O-])cc1Cl | 4 (≈ 10 µM) | 16 (≈ 40.2 µM) | > 128 | > 128 | > 128 | 64 (≈ 161 µM) | 4 (≈ 10 µM) | 
O=C(c1ccccc1)N(/N=N/c1ccc([N+](=O)[O-])cc1Cl)c1ccc([N+](=O)[O-])cc1Cl | 32 (≈ 69.5 µM) | 128 (≈ 278 µM) | > 128 | > 128 | 32 (≈ 69.5 µM) | 32 (≈ 69.5 µM) | 32 (≈ 69.5 µM) | 
O=C(c1ccccc1F)N(/N=N/c1ccc([N+](=O)[O-])cc1Br)c1ccc([N+](=O)[O-])cc1Br |  | > 128 | > 128 |  | 128 (≈ 226 µM) | 128 (≈ 226 µM) | > 128 | 
O=C(c1ccccc1C(F)(F)F)N(/N=N/c1ccc([N+](=O)[O-])cc1Br)c1ccc([N+](=O)[O-])cc1Br |  | > 128 | > 128 |  | 64 (≈ 104 µM) | 64 (≈ 104 µM) | > 128 | 
O=C(c1cccc(C(F)(F)F)c1)N(/N=N/c1ccc([N+](=O)[O-])cc1Br)c1ccc([N+](=O)[O-])cc1Br | 8 (≈ 13 µM) | 128 (≈ 207 µM) | > 128 | > 128 | 64 (≈ 104 µM) | 32 (≈ 51.9 µM) | 8 (≈ 13 µM) | 
O=C(c1ccc(F)cc1)N(/N=N/c1ccc([N+](=O)[O-])cc1Br)c1ccc([N+](=O)[O-])cc1Br |  | > 128 | > 128 |  | 64 (≈ 113 µM) | 64 (≈ 113 µM) | > 128 | 
CC(=O)OCC(=O)N(/N=N/c1ccc([N+](=O)[O-])cc1Br)c1ccc([N+](=O)[O-])cc1Br | 16 (≈ 29.4 µM) | > 128 | > 128 |  | 64 (≈ 117 µM) | 64 (≈ 117 µM) | 8 (≈ 14.7 µM) | 
O=C(c1ccccc1F)N(/N=N/c1ccc([N+](=O)[O-])cc1Cl)c1ccc([N+](=O)[O-])cc1Cl |  | > 128 | > 128 |  | 128 (≈ 268 µM) | 64 (≈ 134 µM) | > 128 | 
O=C(c1ccccc1C(F)(F)F)N(/N=N/c1ccc([N+](=O)[O-])cc1Cl)c1ccc([N+](=O)[O-])cc1Cl |  | > 128 | > 128 |  | 128 (≈ 242 µM) | 64 (≈ 121 µM) | > 128 | 
O=C(c1cccc(C(F)(F)F)c1)N(/N=N/c1ccc([N+](=O)[O-])cc1Cl)c1ccc([N+](=O)[O-])cc1Cl | 8 (≈ 15.1 µM) | 32 (≈ 60.6 µM) | > 128 | > 128 | 64 (≈ 121 µM) | 32 (≈ 60.6 µM) | 8 (≈ 15.1 µM) | 
O=C(c1ccc(C(F)(F)F)cc1)N(/N=N/c1ccc([N+](=O)[O-])cc1Cl)c1ccc([N+](=O)[O-])cc1Cl | 8 (≈ 15.1 µM) | 16 (≈ 30.3 µM) | > 128 | > 128 | 128 (≈ 242 µM) | 64 (≈ 121 µM) | 8 (≈ 15.1 µM) | 
O=C(c1cccc(F)c1)N(/N=N/c1ccc([N+](=O)[O-])cc1Cl)c1ccc([N+](=O)[O-])cc1Cl | 16 (≈ 33.5 µM) | > 128 | > 128 |  | 64 (≈ 134 µM) | 64 (≈ 134 µM) | 16 (≈ 33.5 µM) | 
Fc1ccc(/N=N/Nc2ccc(F)cc2C(F)(F)F)c(C(F)(F)F)c1 |  | > 128 | > 128 |  |  | > 128 | > 128 | 
O=C(c1cccnc1)N(/N=N/c1ccc([N+](=O)[O-])cc1Cl)c1ccc([N+](=O)[O-])cc1Cl | 32 (≈ 69.4 µM) | 64 (≈ 139 µM) | > 128 | 128 (≈ 278 µM) | 32 (≈ 69.4 µM) | 32 (≈ 69.4 µM) | 32 (≈ 69.4 µM) | 
O=C(c1ccncc1)N(/N=N/c1ccc([N+](=O)[O-])cc1)c1ccc([N+](=O)[O-])cc1 | 128 (≈ 326 µM) | > 128 | > 128 |  | 32 (≈ 81.6 µM) | 16 (≈ 40.8 µM) | 128 (≈ 326 µM) | 
O=C(CCl)N(/N=N/c1ccc([N+](=O)[O-])cc1Br)c1ccc([N+](=O)[O-])cc1Br |  | > 128 | > 128 |  | 128 (≈ 245 µM) | 64 (≈ 123 µM) | > 128 | 

Structure (SMILES) | MBC (Staphylococcus aureus [1]) [µg/mL] | MIC [2] [µg/mL] | MIC (Saccharomyces cerevisiae) [µg/mL] | MBC [3] [µg/mL] | MBC (Escherichia coli [4]) [µg/mL] | MIC (Escherichia coli [5]) [µg/mL] | MIC (Staphylococcus aureus [6]) [µg/mL] | MIC (Staphylococcus aureus [7]) [µg/mL]
O=C(c1ccncc1)N(/N=N/c1ccc([N+](=O)[O-])c(C(F)(F)F)c1)c1ccc([N+](=O)[O-])c(C(F)(F)F)c1 | 2 (≈ 3.79 µM) | 64 (≈ 121 µM) | > 128 | > 128 | 32 (≈ 60.6 µM) | 32 (≈ 60.6 µM) | 2 (≈ 3.79 µM) | 
O=C(c1cccnc1)N(/N=N/c1ccc([N+](=O)[O-])cc1Br)c1ccc([N+](=O)[O-])cc1Br | 32 (≈ 58.2 µM) | 64 (≈ 116 µM) | > 128 | 128 (≈ 233 µM) | 32 (≈ 58.2 µM) | 16 (≈ 29.1 µM) | 32 (≈ 58.2 µM) | 
O=C(CCl)N(/N=N/c1ccc(C(F)(F)F)cc1C(F)(F)F)c1ccc(C(F)(F)F)cc1C(F)(F)F | > 128 |  | > 128 |  |  |  | > 128 | 
O=C(c1cccnc1)N(/N=N/c1ccc([N+](=O)[O-])cc1F)c1ccc([N+](=O)[O-])cc1F | 64 (≈ 149 µM) | > 128 | > 128 |  | > 128 | 128 (≈ 299 µM) | 64 (≈ 149 µM) | 
FC(F)(F)c1ccc(/N=N/Nc2ccc(C(F)(F)F)cc2C(F)(F)F)c(C(F)(F)F)c1 |  |  | > 128 |  |  |  | > 128 | 
O=C(c1ccncc1)N(/N=N/c1ccc([N+](=O)[O-])cc1Cl)c1ccc([N+](=O)[O-])cc1Cl | 16 (≈ 34.7 µM) | 128 (≈ 278 µM) | > 128 | > 128 | 16 (≈ 34.7 µM) | 16 (≈ 34.7 µM) | 16 (≈ 34.7 µM) | 
O=C(c1ccncc1)N(/N=N/c1ccc([N+](=O)[O-])cc1Br)c1ccc([N+](=O)[O-])cc1Br | 32 (≈ 58.2 µM) | 128 (≈ 233 µM) | > 128 | > 128 | 32 (≈ 58.2 µM) | 32 (≈ 58.2 µM) | 32 (≈ 58.2 µM) | 
O=C(CCl)N(/N=N/c1ccc(Cl)cc1C(F)(F)F)c1ccc(Cl)cc1C(F)(F)F | > 128 |  | > 128 |  |  |  | > 128 | 
O=C(c1cccnc1)N(/N=N/c1ccc([N+](=O)[O-])c(C(F)(F)F)c1)c1ccc([N+](=O)[O-])c(C(F)(F)F)c1 | 4 (≈ 7.57 µM) | 64 (≈ 121 µM) | > 128 | > 128 | 64 (≈ 121 µM) | 32 (≈ 60.6 µM) | 4 (≈ 7.57 µM) | 
Ic1ccccc1/N=N/Nc1ccccc1I |  | > 128 | > 128 |  |  | > 128 | > 128 | 
O=C(c1cccnc1)N(/N=N/c1ccc([N+](=O)[O-])cc1)c1ccc([N+](=O)[O-])cc1 | 128 (≈ 326 µM) | > 128 | > 128 |  | 16 (≈ 40.8 µM) | 8 (≈ 20.4 µM) | 64 (≈ 163 µM) | 
O=C(c1ccncc1)N(/N=N/c1ccc([N+](=O)[O-])cc1F)c1ccc([N+](=O)[O-])cc1F | 32 (≈ 74.7 µM) | > 128 | > 128 |  |  | > 128 | 32 (≈ 74.7 µM) | 
O=C(N[C@H](CO)[C@H](O)c1ccc([N+](=O)[O-])cc1)C(Cl)Cl [CHLORAMPHENICOL] |  |  |  |  |  |  |  | 4 to 32 (≈ 12.4 to 99 µM)
O=C(O)c1cn(C2CC2)c2cc(N3CCNCC3)c(F)cc2c1=O [CIPROFLOXACIN] |  |  |  |  |  |  |  | 0.125 to 64 (≈ 0.377 to 193 µM)
CCC[C@@H]1C[C@@H](C(=O)N[C@@H]([C@H]2O[C@H](SC)[C@H](O)[C@@H](O)[C@H]2O)[C@H](C)Cl)N(C)C1 [CLINDAMYCIN] |  |  |  |  |  |  |  | 0.125 to 64 (≈ 0.294 to 151 µM)
CC[C@H]1OC(=O)[C@H](C)[C@@H](O[C@H]2C[C@@](C)(OC)[C@@H](O)[C@H](C)O2)[C@H](C)[C@@H](O[C@@H]2O[C@H](C)C[C@H](N(C)C)[C@H]2O)[C@](C)(O)C[C@@H](C)C(=O)[C@H](C)[C@@H](O)[C@]1(C)O [ERYTHROMYCIN] |  |  |  |  |  |  |  | 8 to 64 (≈ 10.9 to 87.2 µM)
COc1c(N2CCNC(C)C2)c(F)cc2c(=O)c(C(=O)O)cn(C3CC3)c12 (stereo unspecified) [GATIFLOXACIN] |  |  |  |  |  |  |  | 0.5 to 4 (≈ 1.33 to 10.7 µM)
NC[C@H]1O[C@H](O[C@H]2[C@H](O)[C@@H](O[C@H]3O[C@H](CO)[C@@H](O)[C@H](N)[C@H]3O)[C@H](N)C[C@@H]2N)[C@H](O)[C@@H](O)[C@@H]1O [KANAMYCIN] |  |  |  |  |  |  |  | > 64
C[C@H]1COc2c(N3CCN(C)CC3)c(F)cc3c(=O)c(C(=O)O)cn1c23.C[C@H]1COc2c(N3CCN(C)CC3)c(F)cc3c(=O)c(C(=O)O)cn1c23.O [LEVOFLOXACIN] |  |  |  |  |  |  |  | 0.25 to 32
